Data set [1] in a line: AUC (0 to t) in Beagle dog at 20 mg/kg, po. Particulars: plasma. The format is ADME, organism-based, Canis lupus familiaris. Further details: dose 20 mg/kg, route oral.
The next data set addresses Dipeptidyl peptidase 9 (Homo sapiens, UniProt Q86TI2). Description: Inhibition of DPP9 after 20 mins by fluorescence assay. The essentials: (§1)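 Enzyme and inhibitor were preincubated for 10 min at room temperature in 50 mM Tris pH 7.5 with 0.1% BSA. The reaction was started with Gly-Pro-AMC and run for 20 min at room temperature. IC50 is the mean of three separate experiments, from curve fitting.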

Data set [2] is described as follows: Half life in Sprague-Dawley rat at 10 mg/kg, iv. To be noted: in vivo. On the set-up: dose 10 mg/kg, route intravenous. The format is ADME, organism-based.
The nature of data set [3]: AUC (0 to t) in Beagle dog at 10 mg/kg, iv. It counts as ADME, organism-based, Canis lupus familiaris. On the set-up: dose 10 mg/kg, route intravenous. To be noted: plasma.
Data set [4] in a line: Tmax in Beagle dog at 10 mg/kg, iv. It counts as ADME, organism-based, Canis lupus familiaris. Further details: dose 10 mg/kg, route intravenous. To be noted: in vivo.
Data set [5] in a line: Mean residence time in Sprague-Dawley rat at 20 mg/kg, po. To be noted: in vivo. Further details: dose 20 mg/kg, route oral. It counts as ADME, organism-based.
In data set [6] the test system is Mus musculus. Description: Antidiabetic activity in ICR mouse assessed as reduction of serum DPP4 activity at 3 mg/kg, po. The format is functional, organism-based. On the set-up: dose 3 mg/kg. The essentials: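 Compound was given orally at 3 mg/kg, or vehicle, with n = 5 per group. Serum was mixed with 80 mM MgCl2 for 5 min at room temperature, then 0.1 mM Gly-Pro-AMC and buffer were added. Fluorescence (ex 380 nm, em 460 nm) was read every 3 min over 18 min, and serum DPP-IV specific activity was calculated from these reads.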

Data set [7] can be described thus: Oral bioavailability in Beagle dog at 20 mg/kg. It counts as ADME, organism-based, Canis lupus familiaris. Particulars: in vivo.
Data set [8] deals with Mus musculus. Kind of data set: Antidiabetic activity in C57BL/6J mouse high-fat diet model assessed as reduction in glucose AUC (0 to 120) at 3 mg/kg, po pretreated 30 mins before glucose challenge measured by oral glucose tolerance test. The format is functional, organism-based. Further details: dose 3 mg/kg.
A short description of data set [9]: Cmax in Beagle dog at 10 mg/kg, iv. The format is ADME, organism-based, Canis lupus familiaris. Further details: dose 10 mg/kg, route intravenous. Particulars: in vivo.
Data set [10] is described as follows: Plasma clearance in Sprague-Dawley rat at 10 mg/kg, iv. The format is ADME, organism-based. Further details: dose 10 mg/kg, route intravenous.
Data set [11] in a line: Mean residence time in Beagle dog at 10 mg/kg, iv. The format is ADME, organism-based, Canis lupus familiaris. Further details: dose 10 mg/kg, route intravenous. Particulars: in vivo.
The target of a further data set is Dipeptidyl peptidase 8 (Homo sapiens, UniProt Q6V1X1). Kind of data set: Inhibition of DPP8 after 20 mins by fluorescence assay. The essentials: as §1
Chain of Dipeptidyl peptidase 8 (Q6V1X1 whole entry): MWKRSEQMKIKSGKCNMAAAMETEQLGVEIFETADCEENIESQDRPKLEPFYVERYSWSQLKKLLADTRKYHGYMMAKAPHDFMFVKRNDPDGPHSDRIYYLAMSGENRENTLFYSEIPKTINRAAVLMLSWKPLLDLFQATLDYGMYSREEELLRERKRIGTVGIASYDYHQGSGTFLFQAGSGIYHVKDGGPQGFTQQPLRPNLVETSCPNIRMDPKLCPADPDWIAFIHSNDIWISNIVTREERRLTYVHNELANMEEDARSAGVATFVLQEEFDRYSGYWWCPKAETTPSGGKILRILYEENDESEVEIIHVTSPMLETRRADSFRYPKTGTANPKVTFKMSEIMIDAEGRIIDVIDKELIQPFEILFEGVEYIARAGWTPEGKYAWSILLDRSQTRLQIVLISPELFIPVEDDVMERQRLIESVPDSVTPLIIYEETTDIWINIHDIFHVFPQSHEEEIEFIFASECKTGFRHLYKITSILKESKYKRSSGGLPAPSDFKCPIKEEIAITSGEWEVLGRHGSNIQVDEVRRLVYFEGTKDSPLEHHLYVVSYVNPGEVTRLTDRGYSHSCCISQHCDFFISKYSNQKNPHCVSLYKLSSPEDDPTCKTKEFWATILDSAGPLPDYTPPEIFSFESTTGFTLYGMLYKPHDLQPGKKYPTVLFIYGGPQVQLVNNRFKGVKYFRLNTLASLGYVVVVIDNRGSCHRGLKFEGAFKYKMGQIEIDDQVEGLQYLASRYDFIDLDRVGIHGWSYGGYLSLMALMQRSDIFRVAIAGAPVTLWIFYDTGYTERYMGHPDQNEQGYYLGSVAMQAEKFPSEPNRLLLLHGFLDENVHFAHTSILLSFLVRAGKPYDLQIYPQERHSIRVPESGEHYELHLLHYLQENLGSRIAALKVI
Data set [12] can be described thus: Tmax in Sprague-Dawley rat at 20 mg/kg, po. It counts as ADME, organism-based. On the set-up: dose 20 mg/kg, route oral. Particulars: in vivo.
The nature of data set [13]: Plasma clearance in Beagle dog at 10 mg/kg, iv. It counts as ADME, organism-based, Canis lupus familiaris. Further details: dose 10 mg/kg, route intravenous.
The subject of a further data set is Rattus norvegicus. Description: AUC (0 to t) in Sprague-Dawley rat at 20 mg/kg, po. It counts as ADME, organism-based, Plasma. Further details: dose 20 mg/kg, route oral. To be noted: in vivo.
Data set [14] can be described thus: Half life in Beagle dog at 10 mg/kg, iv. The format is ADME, organism-based, Canis lupus familiaris. Further details: dose 10 mg/kg, route intravenous. Particulars: in vivo.
Data set [15] can be described thus: Mean residence time in Beagle dog at 20 mg/kg, po. The format is ADME, organism-based, Canis lupus familiaris. Further details: dose 20 mg/kg, route oral. To be noted: in vivo.
Data set [16] in a line: Tmax in Beagle dog at 20 mg/kg, po. The format is ADME, organism-based, Canis lupus familiaris. On the set-up: dose 20 mg/kg, route oral. To be noted: in vivo.
Data set [17] can be described thus: Cmax in Sprague-Dawley rat at 10 mg/kg, iv. The format is ADME, organism-based. Further details: dose 10 mg/kg, route intravenous. Particulars: in vivo.
Data set [18] in a line: Half life in Sprague-Dawley rat at 20 mg/kg, po. It counts as ADME, organism-based. On the set-up: dose 20 mg/kg, route oral. Particulars: in vivo.
A short description of data set [19]: Cmax in Sprague-Dawley rat at 20 mg/kg, po. It counts as ADME, organism-based. Further details: dose 20 mg/kg, route oral. Particulars: in vivo.
Data set [20] in a line: Mean residence time in Sprague-Dawley rat at 10 mg/kg, iv. Further details: dose 10 mg/kg, route intravenous. Particulars: in vivo. The format is ADME, organism-based.
The nature of data set [21]: Cmax in Beagle dog at 20 mg/kg, po. The format is ADME, organism-based, Canis lupus familiaris. On the set-up: dose 20 mg/kg, route oral. To be noted: in vivo.
Data set [22] can be described thus: Oral bioavailability in Sprague-Dawley rat at 20 mg/kg. It counts as ADME, organism-based. To be noted: in vivo.
The target of a further data set is Dipeptidyl peptidase 4 (Homo sapiens, UniProt P27487). Description: Inhibition of DPP4 after 20 mins by fluorescence assay.
Chain of Dipeptidyl peptidase 4 (P27487 whole entry): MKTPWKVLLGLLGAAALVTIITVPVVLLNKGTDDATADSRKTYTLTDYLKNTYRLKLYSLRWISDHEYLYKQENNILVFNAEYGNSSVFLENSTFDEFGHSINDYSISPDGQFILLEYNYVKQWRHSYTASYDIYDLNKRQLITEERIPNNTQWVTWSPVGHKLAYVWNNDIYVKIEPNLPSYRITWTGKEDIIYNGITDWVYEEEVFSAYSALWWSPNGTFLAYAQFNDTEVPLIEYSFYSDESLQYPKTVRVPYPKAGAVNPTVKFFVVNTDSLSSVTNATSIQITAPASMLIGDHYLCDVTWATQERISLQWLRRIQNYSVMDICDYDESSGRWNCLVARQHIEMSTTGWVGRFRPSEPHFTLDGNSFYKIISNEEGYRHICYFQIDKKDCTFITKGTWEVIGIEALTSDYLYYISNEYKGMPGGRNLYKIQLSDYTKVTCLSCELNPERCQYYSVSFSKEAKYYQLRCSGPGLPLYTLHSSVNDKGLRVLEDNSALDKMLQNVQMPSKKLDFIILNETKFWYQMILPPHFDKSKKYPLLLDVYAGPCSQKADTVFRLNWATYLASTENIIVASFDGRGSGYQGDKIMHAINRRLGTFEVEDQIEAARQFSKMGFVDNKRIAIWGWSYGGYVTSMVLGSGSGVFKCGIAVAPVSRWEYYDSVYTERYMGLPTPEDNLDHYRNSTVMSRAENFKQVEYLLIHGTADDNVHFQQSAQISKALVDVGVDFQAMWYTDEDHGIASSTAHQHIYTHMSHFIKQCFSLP
In data set [23] the target is Voltage-gated inwardly rectifying potassium channel KCNH2 (Homo sapiens, UniProt Q12809). Description: Inhibition of human ERG expressed in HEK293 cells after 3 hrs by nonradioactive rubidium efflux assay. It counts as cell-based. Particulars: hek293, 3 h.
Chain of Voltage-gated inwardly rectifying potassium channel KCNH2 (Q12809 whole entry): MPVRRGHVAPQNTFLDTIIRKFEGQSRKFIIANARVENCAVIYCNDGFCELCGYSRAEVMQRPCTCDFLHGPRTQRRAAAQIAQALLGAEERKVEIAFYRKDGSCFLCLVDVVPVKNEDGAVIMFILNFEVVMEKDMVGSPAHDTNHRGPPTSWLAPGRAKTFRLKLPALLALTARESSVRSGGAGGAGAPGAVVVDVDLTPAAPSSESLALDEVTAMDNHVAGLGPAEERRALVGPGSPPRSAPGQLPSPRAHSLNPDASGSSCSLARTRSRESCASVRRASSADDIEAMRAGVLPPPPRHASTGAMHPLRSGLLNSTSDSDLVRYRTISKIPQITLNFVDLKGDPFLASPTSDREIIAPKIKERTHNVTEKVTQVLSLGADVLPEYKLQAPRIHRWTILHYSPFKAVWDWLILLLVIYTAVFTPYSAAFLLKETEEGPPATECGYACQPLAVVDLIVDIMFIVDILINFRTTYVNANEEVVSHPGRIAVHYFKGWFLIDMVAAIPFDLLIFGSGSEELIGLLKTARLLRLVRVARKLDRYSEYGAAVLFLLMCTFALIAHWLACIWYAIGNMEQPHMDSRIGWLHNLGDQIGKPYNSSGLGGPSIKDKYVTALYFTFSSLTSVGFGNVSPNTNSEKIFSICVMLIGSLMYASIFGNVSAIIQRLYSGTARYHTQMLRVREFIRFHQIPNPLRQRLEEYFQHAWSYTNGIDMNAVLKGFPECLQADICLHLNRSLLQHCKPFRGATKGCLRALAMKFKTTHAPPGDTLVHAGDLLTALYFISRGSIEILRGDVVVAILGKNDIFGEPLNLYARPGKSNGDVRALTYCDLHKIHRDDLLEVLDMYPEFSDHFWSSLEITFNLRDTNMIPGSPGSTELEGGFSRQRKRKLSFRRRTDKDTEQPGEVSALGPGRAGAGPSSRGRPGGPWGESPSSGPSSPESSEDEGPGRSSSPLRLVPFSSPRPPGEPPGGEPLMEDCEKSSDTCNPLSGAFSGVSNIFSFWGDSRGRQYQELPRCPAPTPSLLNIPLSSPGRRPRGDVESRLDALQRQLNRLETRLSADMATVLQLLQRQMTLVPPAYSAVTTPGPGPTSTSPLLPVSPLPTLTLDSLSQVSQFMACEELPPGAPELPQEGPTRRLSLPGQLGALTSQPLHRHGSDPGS
Data set [24] is described as follows: Plasma clearance in Beagle dog at 20 mg/kg, po. It counts as ADME, organism-based, Canis lupus familiaris. On the set-up: dose 20 mg/kg, route oral.
Data set [25] is described as follows: Half life in Beagle dog at 20 mg/kg, po. The format is ADME, organism-based, Canis lupus familiaris. On the set-up: dose 20 mg/kg, route oral. To be noted: in vivo.
Data set [26] is described as follows: Tmax in Sprague-Dawley rat at 10 mg/kg, iv. The format is ADME, organism-based. On the set-up: dose 10 mg/kg, route intravenous. Particulars: in vivo.
Data set [27] is described as follows: AUC (0 to t) in Sprague-Dawley rat at 10 mg/kg, iv. It counts as ADME, organism-based. Further details: dose 10 mg/kg, route intravenous. Particulars: plasma.

pIC50: −log10 of the molar value. Active and inactive are the calls of the source.

The text below walks through data of ChEMBL document CHEMBL1649374 (Eur J Med Chem, 2011).

For orientation: AUC(0-t) means the area under the concentration-time curve up to a stated or last time point. One may read the pIC50 as the IC50 on a negative log10 scale, so that one unit is a factor of ten. A higher pIC50 goes with a low IC50. As a reminder, the half-life is the time needed for the level to fall by half in the phase considered. Low readings indicate fast loss, high ones slow loss. The Tmax is the time from dosing to the highest level. Usually MRT stands for a mean duration of stay, worked out from the concentration-time curve. Broadly, the bioavailability is the share of a dose that reaches the circulation, judged against a reference dose that is usually intravenous. High values mean good availability, low ones poor availability. Broadly, the Cmax is the peak of the concentration-time curve. The term clearance denotes the volume of plasma or blood freed of the substance per unit of time. A low value points to a low capacity for elimination. Broadly, the AUC is concentration integrated over time. As a reminder, the CL/F is the apparent clearance, not corrected for the fraction that reaches the circulation.

Chain of Dipeptidyl peptidase 9 (Q86TI2 whole entry): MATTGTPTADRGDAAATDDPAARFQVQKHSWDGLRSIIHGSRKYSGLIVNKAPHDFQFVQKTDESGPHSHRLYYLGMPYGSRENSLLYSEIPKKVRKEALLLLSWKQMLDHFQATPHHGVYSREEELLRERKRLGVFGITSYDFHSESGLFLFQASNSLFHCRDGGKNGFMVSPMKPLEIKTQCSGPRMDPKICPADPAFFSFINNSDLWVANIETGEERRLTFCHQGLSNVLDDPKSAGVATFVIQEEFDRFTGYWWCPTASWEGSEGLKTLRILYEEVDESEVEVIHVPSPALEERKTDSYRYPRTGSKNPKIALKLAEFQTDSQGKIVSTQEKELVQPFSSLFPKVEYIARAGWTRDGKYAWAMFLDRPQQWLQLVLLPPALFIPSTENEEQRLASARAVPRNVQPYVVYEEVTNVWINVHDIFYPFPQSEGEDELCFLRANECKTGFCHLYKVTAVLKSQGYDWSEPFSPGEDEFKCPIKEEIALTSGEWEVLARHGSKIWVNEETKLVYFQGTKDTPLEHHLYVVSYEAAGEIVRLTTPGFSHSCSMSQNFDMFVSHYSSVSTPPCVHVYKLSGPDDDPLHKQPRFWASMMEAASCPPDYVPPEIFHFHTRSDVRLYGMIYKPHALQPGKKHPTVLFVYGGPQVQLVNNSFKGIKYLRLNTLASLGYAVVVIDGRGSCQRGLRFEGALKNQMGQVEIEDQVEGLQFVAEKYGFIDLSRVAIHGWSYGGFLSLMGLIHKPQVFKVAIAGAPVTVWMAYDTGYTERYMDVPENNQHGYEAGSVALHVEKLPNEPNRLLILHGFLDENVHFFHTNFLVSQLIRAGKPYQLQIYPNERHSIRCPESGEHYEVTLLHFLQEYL

Regarding `N#Cc1ccccc1Cn1c(N2CCC[C@@H](N)C2)nc2ccsc2c1=O`, the AUC(0-t) worked out at 11.2 µg·h/mL in data set [1], 13.3 µg·h/mL in [3] and 1.48 µg·h/mL in data set [27]. Further, the results for the pIC50 against Dipeptidyl peptidase 9, against Dipeptidyl peptidase 8 and against Dipeptidyl peptidase 4 were less than 4.60, less than 4.60 and 9.48, respectively. The half-life is 5.9 h in [2], 10.1 h in [14], 7 h in data set [18] and 11.3 h in data set [25]. Moreover, the Tmax in [4] amounted to 6 min; in [12], 0.59 h; in data set [16] it was 0.91 h; in data set [26], 2.4 min. The MRT in [5] is 6.7 h; in [11], 6 h; in data set [15], 9 h; in [20], 2.7 h. Besides, the outcome with Mus musculus [6] and in the data set with Mus musculus [8] was Active. The figures for the bioavailability in data set [7] and in [22] were 42.3% and 23.7%, respectively. For the same molecule, the Cmax in [9] turned out to be 5.75 µg/mL; in data set [17] it was 1.23 µg/mL; in data set [19], 0.17 µg/mL; in [21] it was 2.07 µg/mL. For the same molecule, the clearance was 6.97 L/h/kg in data set [10] and 1.33 L/h/kg in [13]. In the data set on Rattus norvegicus, this molecule displayed an AUC of 0.69 µg·h/mL. The Activity in [23] came out at 517.4 µM. In data set [24], the CL/F was determined as 0.69 L/h/kg.

For the molecule `Cc1csc2c(=O)n(Cc3ccccc3C#N)c(N3CCC[C@@H](N)C3)nc12`, the values for the pIC50 at Dipeptidyl peptidase 9, on Dipeptidyl peptidase 8 and against Dipeptidyl peptidase 4 were less than 4.60, less than 4.60 and 8.76, respectively. The Activity in data set [23] was 203.5 µM.

`N#Cc1ccccc1Cn1c(N2CCC[C@@H](N)C2)nc2sccc2c1=O`: the results for the pIC50 on Dipeptidyl peptidase 9, against Dipeptidyl peptidase 8 and against Dipeptidyl peptidase 4 were less than 4.60, less than 4.60 and 9.06, respectively. Moreover, the Activity in data set [23] was 484.6 µM.

In the case of `N#Cc1ccccc1Cn1c(N2CCC[C@@H](N)C2)nc2scc(C(F)(F)F)c2c1=O`, the pIC50 on Dipeptidyl peptidase 9 is less than 4.60; at Dipeptidyl peptidase 8, less than 4.60; at Dipeptidyl peptidase 4, 7.05.

On to `Cc1csc2nc(N3CCC[C@@H](N)C3)n(Cc3ccccc3C#N)c(=O)c12`, for which the pIC50 was less than 4.60 at Dipeptidyl peptidase 9, less than 4.60 at Dipeptidyl peptidase 8 and 8.88 against Dipeptidyl peptidase 4. In data set [23], the Activity is 376.3 µM.
